# Measured values from ChEMBL document CHEMBL1140872, “Discovery of a potent and selective inhibitor for human carbonyl reductase 1 from propionate scanning applied to the macrolide zearalenone” (Bioorg Med Chem, 2009).
# Columns and labels:
# [1] = biological target: T1, Cyclin-G-associated kinase (Homo sapiens) (UniProt O14976); assay: Binding affinity to human recombinant GAK expressed in Escherichia coli assessed as thermal shift by differential scanning fluorimetry
# T1 sequence (whole entry): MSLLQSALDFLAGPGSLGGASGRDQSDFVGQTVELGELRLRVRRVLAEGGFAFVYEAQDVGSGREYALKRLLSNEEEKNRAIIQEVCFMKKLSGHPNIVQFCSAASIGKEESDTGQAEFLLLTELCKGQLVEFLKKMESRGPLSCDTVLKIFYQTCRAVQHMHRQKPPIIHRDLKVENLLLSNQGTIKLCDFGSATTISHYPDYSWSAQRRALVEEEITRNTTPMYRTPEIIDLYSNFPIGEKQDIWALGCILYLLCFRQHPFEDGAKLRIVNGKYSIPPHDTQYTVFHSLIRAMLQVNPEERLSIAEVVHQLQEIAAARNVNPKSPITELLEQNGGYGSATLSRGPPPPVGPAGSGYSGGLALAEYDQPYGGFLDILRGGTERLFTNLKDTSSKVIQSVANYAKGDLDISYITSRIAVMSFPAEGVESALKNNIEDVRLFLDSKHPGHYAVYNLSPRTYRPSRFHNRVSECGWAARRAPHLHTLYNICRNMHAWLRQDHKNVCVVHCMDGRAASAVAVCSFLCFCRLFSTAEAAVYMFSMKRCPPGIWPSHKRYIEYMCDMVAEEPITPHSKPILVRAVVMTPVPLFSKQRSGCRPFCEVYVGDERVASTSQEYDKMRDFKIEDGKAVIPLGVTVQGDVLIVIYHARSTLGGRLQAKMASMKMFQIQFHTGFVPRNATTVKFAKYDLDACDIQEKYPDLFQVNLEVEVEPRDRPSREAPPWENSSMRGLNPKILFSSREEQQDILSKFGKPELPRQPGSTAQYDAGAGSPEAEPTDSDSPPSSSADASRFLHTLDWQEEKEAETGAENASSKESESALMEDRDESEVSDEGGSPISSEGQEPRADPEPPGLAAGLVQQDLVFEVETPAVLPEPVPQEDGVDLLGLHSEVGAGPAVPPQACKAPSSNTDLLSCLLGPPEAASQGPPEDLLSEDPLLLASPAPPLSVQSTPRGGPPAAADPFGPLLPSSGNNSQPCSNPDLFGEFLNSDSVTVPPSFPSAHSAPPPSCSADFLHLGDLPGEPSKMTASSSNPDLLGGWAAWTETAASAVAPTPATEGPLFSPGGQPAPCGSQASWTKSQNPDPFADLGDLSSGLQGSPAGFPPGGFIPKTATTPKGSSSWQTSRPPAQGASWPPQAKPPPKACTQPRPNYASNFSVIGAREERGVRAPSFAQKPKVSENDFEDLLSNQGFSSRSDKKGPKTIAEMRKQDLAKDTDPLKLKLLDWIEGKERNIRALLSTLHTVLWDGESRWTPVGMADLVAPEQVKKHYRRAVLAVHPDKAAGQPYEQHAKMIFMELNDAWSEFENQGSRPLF
# Method in brief: (§1)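 Thermal-shift (DSF) binding assay with purified recombinant catalytic domains or proteins carrying an N- or C-terminal His6 tag or GST fusion. Purity was >95% by SDS/PAGE and identity was confirmed by MS. Protein was at 2 µM final in 10 mM HEPES pH 7.5 and 150 mM NaCl. Tm shift is reported, with 2 °C as the threshold for binding.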
# [2] = biological target: T2, Carbonyl reductase [NADPH] 3 (Homo sapiens) (UniProt O75828); assay: Binding affinity to human recombinant carbonyl reductase 3 expressed in Escherichia coli assessed as thermal shift by differential scanning fluorimetry in presence of NADP+; method in brief: as §1
# T2 sequence (whole entry): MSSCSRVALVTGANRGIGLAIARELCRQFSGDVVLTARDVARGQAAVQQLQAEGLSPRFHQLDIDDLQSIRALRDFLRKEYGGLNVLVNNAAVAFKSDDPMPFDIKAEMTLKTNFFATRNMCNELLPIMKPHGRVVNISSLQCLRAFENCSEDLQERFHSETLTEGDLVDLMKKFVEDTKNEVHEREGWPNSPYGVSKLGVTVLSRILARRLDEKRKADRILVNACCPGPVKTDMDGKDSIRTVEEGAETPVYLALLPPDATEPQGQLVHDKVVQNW
# [3] = biological target: Mitogen-activated protein kinase 11 (Homo sapiens) (UniProt Q15759); assay: Binding affinity to human recombinant MAPK11 expressed in Escherichia coli assessed as thermal shift by differential scanning fluorimetry; method in brief: as §1
# Mitogen-activated protein kinase 11 (Homo sapiens), sequence (Q15759 whole entry): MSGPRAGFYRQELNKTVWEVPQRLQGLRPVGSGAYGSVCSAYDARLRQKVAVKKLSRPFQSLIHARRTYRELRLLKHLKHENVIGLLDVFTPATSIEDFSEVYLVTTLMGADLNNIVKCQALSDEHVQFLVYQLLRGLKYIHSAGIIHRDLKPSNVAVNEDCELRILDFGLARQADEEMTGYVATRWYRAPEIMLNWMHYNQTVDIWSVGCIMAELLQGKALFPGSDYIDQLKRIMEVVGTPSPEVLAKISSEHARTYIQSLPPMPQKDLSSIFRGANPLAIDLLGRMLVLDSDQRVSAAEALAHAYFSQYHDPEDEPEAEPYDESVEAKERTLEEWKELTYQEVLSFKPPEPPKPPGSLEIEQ
Compound,Tm [1],Tm [2],Tm [3]
COc1cc2c(c(OC)c1)C(=O)O[C@@H](C)CCC[C@@H](O)[C@@H](C)CC/C=C/2,< 2 °C,< 2 °C,< 2 °C
COC1=C2C[C@@H](C)C[C@H](OC)[C@H](O)[C@@H](C)/C=C(\C)[C@H](OC(N)=O)[C@@H](OC)/C=C\C=C(/C)C(=O)NC(=CC1=O)C2=O,< 2 °C,< 2 °C,< 2 °C
COc1cc2c(c(OC)c1)C(=O)O[C@@H](C)CCCC(=O)[C@@H](C)CC/C=C/2,< 2 °C,< 2 °C,< 2 °C
COc1cc(O)c2c(c1)/C=C/CC[C@H](C)C(=O)CCC[C@H](C)OC2=O,< 2 °C,< 2 °C,< 2 °C
C[C@H]1CCCC(=O)[C@@H](C)CC/C=C/c2cc(O)cc(O)c2C(=O)O1,2.9 °C,< 2 °C,< 2 °C
C[C@@H]1C[C@H]2O[C@@H]2/C=C\C=C\C(=O)Cc2c(Cl)c(O)cc(O)c2C(=O)O1 [RADICICOL],< 2 °C,< 2 °C,< 2 °C
C[C@H]1CCCC(=O)CCC/C=C/c2cc(O)cc(O)c2C(=O)O1,2.4 °C,< 2 °C,< 2 °C
